{"data": "Results collected from several papers", "target": "Calcium/calmodulin-dependent protein kinase type IV (CAMK4, Homo sapiens, UniProt Q16566)", "Sequence (Q16566 1-473, as in one of the studies)": "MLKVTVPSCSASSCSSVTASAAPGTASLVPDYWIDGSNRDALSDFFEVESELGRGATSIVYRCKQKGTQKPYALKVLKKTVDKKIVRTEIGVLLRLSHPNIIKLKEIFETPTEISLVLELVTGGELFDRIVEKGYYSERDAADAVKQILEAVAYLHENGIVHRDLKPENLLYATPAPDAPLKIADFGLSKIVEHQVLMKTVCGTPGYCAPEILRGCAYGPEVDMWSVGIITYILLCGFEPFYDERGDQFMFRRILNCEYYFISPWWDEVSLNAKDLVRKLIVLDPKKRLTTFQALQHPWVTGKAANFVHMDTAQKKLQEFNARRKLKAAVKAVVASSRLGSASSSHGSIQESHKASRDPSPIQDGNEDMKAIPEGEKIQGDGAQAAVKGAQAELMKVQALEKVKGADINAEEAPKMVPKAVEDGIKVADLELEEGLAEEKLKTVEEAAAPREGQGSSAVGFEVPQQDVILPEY", "note": "Compare with care: the assays were run in different laboratories."}
{"Structure (SMILES)": "CCN(CC)CCNC(=O)c1c(C)[nH]c(/C=C2\\C(=O)Nc3ccc(F)cc32)c1C", "read-out": "enzyme activity", "mode": "inhibitor", "tested at": "10 µM", "endpoint": "inhibition", "result": "87%"}
{"Structure (SMILES)": "COc1cc2ncnc(Nc3ccc(Oc4ccccc4)c(C)c3C)c2cc1OC", "read-out": "enzyme activity", "mode": "inhibitor", "tested at": "1 µM", "endpoint": "inhibition", "result": "-2%"}
{"Structure (SMILES)": "Cn1c2c(Cl)c(Cl)ccc2c2cn[nH]c(=O)c21", "read-out": "thermal stability", "method": "DSF", "tested at": "10 µM", "endpoint": "ΔTm", "result": "0.1 °C"}
{"Structure (SMILES)": "O=C1Nc2ccc(Cl)cc2C1=Cc1cc(Cl)c(O)c(Cl)c1", "read-out": "cell-free assay", "tested at": "0.5 µM", "endpoint": "remaining signal", "result": "96.8%"}
{"Structure (SMILES)": "Cn1nc(C(=O)NCc2ccc(C(=O)O)cc2)cc1-c1ccc2[nH]ccc2c1", "read-out": "cell-free assay", "method": "competition with immobilised ligand", "tested at": "0.1 µM", "endpoint": "remaining binding", "result": "92%"}
{"Structure (SMILES)": "Cn1c2c(c3ccc(Cl)c(Cl)c31)C(C#N)C1(CCCCC1)NC2=O (racemic)", "read-out": "thermal stability", "method": "DSF", "tested at": "10 µM", "endpoint": "ΔTm", "result": "0.7 °C"}
{"Structure (SMILES)": "O=C(Nc1cnn(-c2csc(C(=O)NC3COC3)c2)c1)Nc1ccccc1Cl", "read-out": "enzyme activity", "mode": "inhibitor", "tested at": "5 µM", "endpoint": "remaining activity", "result": "114%"}
{"Structure (SMILES)": "Cc1cnc(NC2CCOCC2)nc1-n1cnc(C(=O)NC(CN)c2cc(F)cc(Cl)c2)c1 (centres unmarked)", "read-out": "enzyme activity", "mode": "inhibitor", "method": "radiometric", "tested at": "1 µM", "endpoint": "remaining activity", "result": "49%"}
{"Structure (SMILES)": "CCCOc1ccc(OC)c(F)c1C(=O)c1ccc(C(=O)N[C@@H]2CNC[C@H]2NC(=O)c2ccc3[nH]ncc3c2)cc1", "read-out": "enzyme activity", "mode": "inhibitor", "tested at": "10 µM", "endpoint": "remaining activity", "result": "95%"}
{"Structure (SMILES)": "Cc1ccc(C(=O)Nc2ccc(CN3CCN(C)CC3)c(C(F)(F)F)c2)cc1C#Cc1cnc2cccnn12", "read-out": "enzyme activity", "mode": "inhibitor", "tested at": "23.5 nM", "endpoint": "remaining activity", "result": "100%"}
{"Structure (SMILES)": "Cc1ccc(NC(=O)c2ccc(CN3CCN(C)CC3)cc2)cc1Nc1nc(-c2cccnc2)cs1", "read-out": "cell-free assay", "tested at": "0.5 µM", "endpoint": "remaining signal", "result": "98.6%"}
{"Structure (SMILES)": "O=C(NS(=O)(=O)c1ccc(NCC2CCOCC2)c([N+](=O)[O-])c1)c1ccc(N2CCN(Cc3ccc(C(F)(F)F)cc3-c3ccc(Cl)cc3)CC2)cc1Oc1cnc2[nH]ccc2c1", "read-out": "cell-free assay", "method": "competition with immobilised ligand", "tested at": "1 µM", "endpoint": "remaining binding", "result": "100%"}
{"Structure (SMILES)": "CCC1(CC)NC(=O)c2c(c3ccc(Cl)c(Cl)c3n2C)C1C#N (centres unmarked)", "read-out": "thermal stability", "method": "DSF", "tested at": "10 µM", "endpoint": "ΔTm", "result": "-0.2 °C"}
{"Structure (SMILES)": "O=C(O)c1ccc2c3c1cccc3c(=O)n1c3ccccc3nc21", "read-out": "cell-free assay", "tested at": "0.5 µM", "endpoint": "remaining signal", "result": "101%"}
{"Structure (SMILES)": "Cc1cc(NC(=O)c2cccc3cc(-c4cccc5[nH]nc(N)c45)ccc23)ccc1F", "read-out": "enzyme activity", "mode": "inhibitor", "tested at": "0.1 µM", "endpoint": "activity vs control", "result": "104%"}
{"Structure (SMILES)": "O=C(O)c1cc(-c2ccc(C3CCNCC3)cc2)c2ccc(-c3ccc(C(F)(F)F)cc3)cc2c1", "read-out": "cell-free assay", "method": "competition with immobilised ligand", "tested at": "1 µM", "endpoint": "remaining binding", "result": "100%"}
{"Structure (SMILES)": "CN(C)C1CCN(CC#Cc2nn(C3CCCC3)c3nc(NCc4ccccc4)ncc23)C1 (centres unmarked)", "read-out": "enzyme activity", "mode": "inhibitor", "method": "FRET", "tested at": "1 µM", "endpoint": "inhibition", "result": "7%"}
{"Structure (SMILES)": "Cc1c[nH]c2nccc(Oc3c(F)cc(Nc4cc(Cl)nc(N)n4)cc3F)c12", "read-out": "cell-free assay", "method": "competition with immobilised ligand", "tested at": "0.1 µM", "endpoint": "remaining binding", "result": "100%"}
{"Structure (SMILES)": "COc1cc2c(Nc3ccc(Br)cc3F)ncnc2cc1OCC1CCN(C)CC1", "read-out": "cell-free assay", "tested at": "0.5 µM", "endpoint": "remaining signal", "result": "101%"}
{"Structure (SMILES)": "Cc1sc(C(=O)NC2COC2)cc1-n1cc(NC(=O)Nc2c(F)cccc2Cl)cn1", "read-out": "enzyme activity", "mode": "inhibitor", "tested at": "10 µM", "endpoint": "remaining activity", "result": "98.5%"}
{"Structure (SMILES)": "CC1(C)NC(=O)c2[nH]c3c(Cl)c(Cl)ccc3c2C1C#N (centres unmarked)", "read-out": "thermal stability", "method": "DSF", "tested at": "10 µM", "endpoint": "ΔTm", "result": "-0.1 °C"}
{"Structure (SMILES)": "CNC(=O)c1cc(Oc2ccc(NC(=O)Nc3ccc(Cl)c(C(F)(F)F)c3)cc2)ccn1", "read-out": "enzyme activity", "mode": "inhibitor", "tested at": "10 µM", "endpoint": "inhibition", "result": "10%"}
{"Structure (SMILES)": "O=C(NCCCC1CCCCC1)c1ccc(CNC(=O)c2cnn(-c3ccccc3)c2C(F)(F)F)cc1", "read-out": "cell-free assay", "method": "competition with immobilised ligand", "tested at": "0.1 µM", "endpoint": "remaining binding", "result": "100%"}
{"Structure (SMILES)": "Cn1c2c(Cl)c(Cl)ccc2c2cc[nH]c(=O)c21", "read-out": "thermal stability", "method": "DSF", "tested at": "10 µM", "endpoint": "ΔTm", "result": "0.4 °C"}
{"Structure (SMILES)": "CC(=O)c1c(NS(C)(=O)=O)c2cc(-c3ccc(Cl)cc3)c(-c3ccc(Cl)cc3Cl)nc2n(C)c1=O", "read-out": "cell-free assay", "method": "competition with immobilised ligand", "tested at": "1 µM", "endpoint": "remaining binding", "result": "100%"}
{"Structure (SMILES)": "CS(=O)(=O)CCNCc1ccc(-c2ccc3ncnc(Nc4ccc(OCc5cccc(F)c5)c(Cl)c4)c3c2)o1", "read-out": "cell-free assay", "tested at": "0.5 µM", "endpoint": "remaining signal", "result": "107%"}
{"Structure (SMILES)": "CN1CCC2(CC1)NC(=O)c1c(c3ccc(Cl)c(Cl)c3n1C)C2C#N (racemic)", "read-out": "thermal stability", "method": "DSF", "tested at": "10 µM", "endpoint": "ΔTm", "result": "-0.2 °C"}
{"Structure (SMILES)": "O=C(NCc1ncc(C(F)(F)F)cc1Cl)c1ccc2c(c1)C1(CCS(=O)(=O)CC1)[C@H](C1CC1)N2S(=O)(=O)c1ccc(F)cc1", "read-out": "cell-free assay", "method": "competition with immobilised ligand", "tested at": "1 µM", "endpoint": "remaining binding", "result": "86%"}
{"Structure (SMILES)": "Clc1ccc(Nc2nnc(Cc3ccncc3)c3ccccc23)cc1", "read-out": "cell-free assay", "tested at": "0.5 µM", "endpoint": "remaining signal", "result": "93.4%"}
{"Structure (SMILES)": "CC1=C(C#N)C(c2ccc3c(c2)c(NC(=O)c2ccccc2C)nn3C)C(C#N)=C(C)N1", "read-out": "cell-free assay", "method": "competition with immobilised ligand", "tested at": "1 µM", "endpoint": "remaining binding", "result": "70%"}
{"Structure (SMILES)": "Cn1c2c(c3ccccc31)C(C#N)C(C)(C)NC2=O (centres unmarked)", "read-out": "thermal stability", "method": "DSF", "tested at": "10 µM", "endpoint": "ΔTm", "result": "0 °C"}
{"Structure (SMILES)": "Cc1ncc([N+](=O)[O-])n1C(=NO)c1ccccc1C(F)(F)F", "read-out": "enzyme activity", "mode": "inhibitor", "tested at": "10 µM", "endpoint": "inhibition", "result": "27.6%"}
